Results published in article PMC6519384 (Andrology, 2018).

Legend:
[1] = Single oral dose of 316 mg TU in hypogonadal men; assay type: in vivo, human; details: TU concentrations below 15 ng/mL; oral 316 mg TU
Summary of the method: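 Eight hypogonadal men received one 316 mg oral TU dose in a self‑emulsifying system just before a meal. Blood was drawn at −30 and 0 min, then hourly for 12 h, into plain and NaF‑EDTA tubes. T was measured by LC‑MS/MS after ethyl acetate:hexane (3:2) extraction. The % difference in T between tube types was plotted against the matching average TU, with regression.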

[2] = TU added to serum with increasing NaF, T measured; assay type: in vitro ADME, human; details: 500 ng/mL TU added to two serum samples or an aqueous solution
blood esterases = test: Ex vivo addition of TU to blood in different blood collection tubes; assay type: in vitro ADME, human
Summary of the method: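 Venous blood from hypogonadal or healthy men is aliquoted (2 mL) into duplicate plain or inhibitor-containing tubes. TU in methanol (≤1% methanol) is added to 30–1000 ng/mL final, then held 30/60 min at 4 °C or RT before centrifugation. T is extracted with ethyl acetate:hexane (3:2) and measured by LC‑MS/MS (m/z 289.2/109.0, D2‑T internal standard). Results are % difference vs the average plain tube with no ester added.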

[3] = TU 300 ng/mL, K2EDTA (1.8 mg/mL) tube, 30 min 4 °C, Experiment 2
[4] = TU 300 ng/mL, K2EDTA (1.8 mg/mL) tube, 60 min 4 °C, Experiment 2
[5] = TU 300 ng/mL, K2EDTA (1.8 mg/mL) tube, 60 min RT, Experiment 2
[6] = TU 300 ng/mL, NaF (1.5 mg/mL) + Na2EDTA (3 mg/mL) tube, 60 min RT, Experiment 2
[7] = TU 300 ng/mL, NaF (5 mg/mL) + K2Oxalate (4 mg/mL) tube, 60 min RT, Experiment 2
[8] = TU 300 ng/mL, NaF (15 mg/mL) tube, 30 min 4 °C, Experiment 1
[9] = TU 300 ng/mL, NaF (15 mg/mL) tube, 30 min RT, Experiment 1
[10] = TU 300 ng/mL, P800 tube, 30 min 4 °C, Experiment 2
[11] = TU 300 ng/mL, P800 tube, 60 min 4 °C, Experiment 2
[12] = TU 300 ng/mL, P800 tube, 60 min RT, Experiment 2
[13] = TU 300 ng/mL, Plain tube, 30 min 4 °C, Experiment 1
[14] = TU 300 ng/mL, Plain tube, 30 min RT, Experiment 1
[15] = TU 300 ng/mL, P‐800 tube, 30 min 4 °C, Experiment 1
[16] = TU 300 ng/mL, P‐800 tube, 30 min RT, Experiment 1
[17] = TU 600 ng/mL, K2EDTA (1.8 mg/mL) tube, 30 min 4 °C, Experiment 2
[18] = TU 600 ng/mL, K2EDTA (1.8 mg/mL) tube, 60 min 4 °C, Experiment 2
[19] = TU 600 ng/mL, K2EDTA (1.8 mg/mL) tube, 60 min RT, Experiment 2
[20] = TU 600 ng/mL, NaF (1.5 mg/mL) + Na2EDTA (3 mg/mL) tube, 60 min RT, Experiment 2
[21] = TU 600 ng/mL, NaF (5 mg/mL) + K2Oxalate (4 mg/mL) tube, 60 min RT, Experiment 2
[22] = TU 600 ng/mL, NaF (15 mg/mL) tube, 30 min 4 °C, Experiment 1
[23] = TU 600 ng/mL, NaF (15 mg/mL) tube, 30 min RT, Experiment 1
[24] = TU 600 ng/mL, P800 tube, 30 min 4 °C, Experiment 2
[25] = TU 600 ng/mL, P800 tube, 60 min 4 °C, Experiment 2
[26] = TU 600 ng/mL, P800 tube, 60 min RT, Experiment 2
[27] = TU 600 ng/mL, Plain tube, 30 min 4 °C, Experiment 1
[28] = TU 600 ng/mL, Plain tube, 30 min 4 °C, Experiment 2
[29] = TU 600 ng/mL, Plain tube, 30 min RT, Experiment 1
[30] = TU 600 ng/mL, Plain tube, 60 min 4 °C, Experiment 2
[31] = TU 600 ng/mL, Plain tube, 60 min RT, Experiment 2
[32] = TU 600 ng/mL, P‐800 tube, 30 min 4 °C, Experiment 1
[33] = TU 600 ng/mL, P‐800 tube, 30 min RT, Experiment 1

With `CCCCCCCCCCC(=O)O[C@H]1CC[C@H]2[C@@H]3CCC4=CC(=O)CC[C@]4(C)[C@H]3CC[C@]12C` [TU, testosterone undecanoate] the “Mean difference in T concentrations between plain and NaF‐EDTA tubes” value [1] was ~0%, the “Measured T levels after incubation with different amounts of NaF” value [2] was “did not increase” and the “% difference vs. no TU added” value (blood esterases; [3]) was “+20.5%”. For the same compound, the “Measured T” value (blood esterases; [3]) was 534.5 ng/dL, the “% difference vs. no TU added” value (blood esterases; [4]) was “+14.7%” and the “Measured T” value (blood esterases; [4]) was 521.5 ng/dL. For the same compound, the “% difference vs. no TU added” value (blood esterases; [5]) was “+129.7%”, the “Measured T” value (blood esterases; [5]) was 1105.0 ng/dL and the “% difference vs. no TU added” value (blood esterases; [6]) was “+57.5%”. For the same compound, the “Measured T” value (blood esterases; [6]) was 705.0 ng/dL, the “% difference vs. no TU added” value (blood esterases; [7]) was “+79.5%” and the “Measured T” value (blood esterases; [7]) was 717.0 ng/dL. For the same compound, the “% difference vs. no TU added” value (blood esterases; [8]) was −0.6%, the “Measured T” value (blood esterases; [8]) was 269.5 ng/dL and the “% difference vs. no TU added” value (blood esterases; [9]) was “+16.4%”. The “Measured T” value (blood esterases; [9]) was 301.5 ng/dL, the “% difference vs. no TU added” value (blood esterases; [10]) was “+13.1%” and the “Measured T” value (blood esterases; [10]) was 492.5 ng/dL. The “% difference vs. no TU added” value (blood esterases; [11]) was “+3.3%”, the “Measured T” value (blood esterases; [11]) was 491.5 ng/dL and the “% difference vs. no TU added” value (blood esterases; [12]) was “+100.9%”. The “Measured T” value (blood esterases; [12]) was 860.0 ng/dL, the “% difference vs. no TU added” value (blood esterases; [13]) was “+17.9%” and the “Measured T” value (blood esterases; [13]) was 412.0 ng/dL. For the same compound, the “Measured T” value (blood esterases; TU 300 ng/mL, Plain tube, 30 min 4 °C, Experiment 2) was 624.5 ng/dL, the “% difference vs. no TU added” value (blood esterases; [14]) was “+43.1%” and the “Measured T” value (blood esterases; [14]) was 505.0 ng/dL. The “Measured T” value (blood esterases; TU 300 ng/mL, Plain tube, 60 min 4 °C, Experiment 2) was 741.5 ng/dL, the “Measured T” value (blood esterases; TU 300 ng/mL, Plain tube, 60 min RT, Experiment 2) was 984.0 ng/dL and the “% difference vs. no TU added” value (blood esterases; [15]) was “+18.7%”. The “Measured T” value (blood esterases; [15]) was 384.0 ng/dL, the “% difference vs. no TU added” value (blood esterases; [16]) was “+41.7%” and the “Measured T” value (blood esterases; [16]) was 467.0 ng/dL. For the same compound, the “% difference vs. no TU added” value (blood esterases; [17]) was “+21.6%”, the “Measured T” value (blood esterases; [17]) was 539.5 ng/dL and the “% difference vs. no TU added” value (blood esterases; [18]) was “+47.3%”. For the same compound, the “Measured T” value (blood esterases; [18]) was 669.5 ng/dL, the “% difference vs. no TU added” value (blood esterases; [19]) was “+266.9%” and the “Measured T” value (blood esterases; [19]) was 1765.0 ng/dL. The “% difference vs. no TU added” value (blood esterases; [20]) was “+176.0%”, the “Measured T” value (blood esterases; [20]) was 1235.0 ng/dL and the “% difference vs. no TU added” value (blood esterases; [21]) was “+171.6%”. For the same compound, the “Measured T” value (blood esterases; [21]) was 1085.0 ng/dL, the “% difference vs. no TU added” value (blood esterases; [22]) was “+24.2%” and the “Measured T” value (blood esterases; [22]) was 336.5 ng/dL. For the same compound, the “% difference vs. no TU added” value (blood esterases; [23]) was “+39.0%”, the “Measured T” value (blood esterases; [23]) was 360.0 ng/dL and the “% difference vs. no TU added” value (blood esterases; [24]) was “+18.3%”. The “Measured T” value (blood esterases; [24]) was 515.0 ng/dL, the “% difference vs. no TU added” value (blood esterases; [25]) was “+22.3%” and the “Measured T” value (blood esterases; [25]) was 582.0 ng/dL. The “% difference vs. no TU added” value (blood esterases; [26]) was “+222.4%”, the “Measured T” value (blood esterases; [26]) was 1380.0 ng/dL and the “% difference vs. no TU added” value (blood esterases; [27]) was “+30.3%”. For the same compound, the “Measured T” value (blood esterases; [27]) was 455.5 ng/dL, the “% difference vs. no TU added” value (blood esterases; [28]) was “+23.7%” and the “Measured T” value (blood esterases; [28]) was 541.0 ng/dL. For the same compound, the “% difference vs. no TU added” value (blood esterases; [29]) was “+130.6%”, the “Measured T” value (blood esterases; [29]) was 814.0 ng/dL and the “% difference vs. no TU added” value (blood esterases; [30]) was “+88.8%”. The “Measured T” value (blood esterases; [30]) was 794.0 ng/dL, the “% difference vs. no TU added” value (blood esterases; [31]) was “+271.8%” and the “Measured T” value (blood esterases; [31]) was 1515.0 ng/dL. For the same compound, the “% difference vs. no TU added” value (blood esterases; [32]) was “+15.8%”, the “Measured T” value (blood esterases; [32]) was 374.5 ng/dL and the “% difference vs. no TU added” value (blood esterases; [33]) was “+95.1%”. The “Measured T” value (blood esterases; [33]) was 643.0 ng/dL, the T measured (blood esterases; TU added 30 ng/mL, blood from four hypogonadal men, plain tubes, baseline serum T 26.0 ± 6.2 ng/dL) was 48.9 ± 5.1 ng/dL and the “Increase in measured T from baseline” value (blood esterases; highest TU concentration (1000 ng/mL), blood from hypogonadal men, plain tubes) was ≤ 22 fold. For the same compound, the “Reduction of overestimation of T by collecting blood into NaF tubes” value (blood esterases; increasing amounts of TU added to blood) was 30–85% and the “Overestimation of measured T levels” value (blood esterases; increasing amounts of TU added to plain tubes, Table 3, Experiments 1 and 2) was “+24 to 272%”.
